We go through eleven compounds from ChEMBL document CHEMBL1944616, “Benzoxaborole antimalarial agents. Part 2: Discovery of fluoro-substituted 7-(2-carboxyethyl)-1,3-dihydro-1-hydroxy-2,1-benzoxaboroles” (Bioorg Med Chem Lett, 2012).

One data set relates to Plasmodium falciparum. Kind of data set: Antimalarial activity against ring stage Plasmodium falciparum 3D7 infected in human erythrocytes after 48 hrs by flow cytometry. In kind it is functional, organism-based. As to conditions: 3D7, 48 h. Background: A flow cytometer gives signals particle by particle.
Data set [1] in a line: Growth inhibition of human HeLa cells at 25 uM after 72 hrs by MTT assay. The data set is classed as cell-based. As to conditions: read-out: GI. Summed up:
(§1)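 Cytotoxicity counter-screen on human Jurkat (T cell) and human HeLa (cervical carcinoma) cell lines. Selected compounds were tested at one fixed concentration each.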
(Tetrazolium dyes change colour on reduction, which living cells bring about.)

Data set [2] in a line: Growth inhibition of human Jurkat cells at 25 uM after 72 hrs by MTT assay. The data set is classed as cell-based. The conditions noted are these: read-out: GI. The gist of the method:
as §1

As a reminder, the IC50 is the concentration that gives 50% inhibition. Low values mean greater potency in that assay, high ones weaker potency in that assay.

For `O=C(O)C1CCc2ccc3c(c2C1)B(O)OC3` (stereo not given), in the data set on Plasmodium falciparum, the 50% inhibitory concentration (IC50) stood at 1820 nM.

The compound `O=C(O)CCc1cc(F)cc2c1B(O)OC2` yielded a 50% inhibitory concentration (IC50) in the data set with Plasmodium falciparum of 61 nM.

Compound `CC(=O)Nc1ccc(CCC(=O)O)c2c1COB2O` registered a half-maximal inhibitory concentration (IC50) with Plasmodium falciparum above 5000 nM.

In the data set with Plasmodium falciparum, `O=C(O)CCc1cc(Cl)cc2c1B(O)OC2` showed a 50% inhibitory concentration (IC50) of 1330 nM.

Compound `O=C(O)CCc1c(Cl)ccc2c1B(O)OC2` returned a 50% inhibitory concentration (IC50) in the data set on Plasmodium falciparum of 750 nM. This IC50 lies about 1.8-fold lower than the previous one.

On to `O=P(O)(O)CCc1cccc2c1B(O)OC2`, for which the concentration for half-maximal inhibition (IC50) with Plasmodium falciparum was above 5000 nM. The inhibition at 72 h, 25 µM is 26% in data set [1] and 3% in data set [2].

As to `O=C(O)C(F)Cc1cccc2c1B(O)OC2` (stereo not given), inhibition in the data set with Plasmodium falciparum was half-maximal at 830 nM (IC50).

In the data set with Plasmodium falciparum, `Cc1ccc(CCC(=O)O)c2c1COB2O` displayed an IC50 of 1450 nM.

In the data set with Plasmodium falciparum, `COc1cc(CCC(=O)O)c2c(c1)COB2O` came in with an IC50 of 3480 nM.

For `O=C1C(O)=C([C@H]2CC[C@H](c3ccc(Cl)cc3)CC2)C(=O)c2ccccc21` [ATOVAQUONE], inhibition in the data set on Plasmodium falciparum was half-maximal at 1 nM (IC50). This IC50 is about 3500-fold lower than that of the compound before.

Compound `O=C1NC(=O)C(Cc2cccc3c2B(O)OC3)N1` (stereo not given) yielded a 50% inhibitory concentration (IC50) in the data set with Plasmodium falciparum above 5000 nM. Besides, the inhibition at 72 h, 25 µM in data set [1] amounted to 67.7%; in data set [2], 14.1%.
